Data on 15 compounds can be found in paper PMC8255191 (European Journal of Medicinal Chemistry, 2021).

Data set [1] has as its target D2pol: polymerase domain of dengue 2 virus (Dengue virus type 2, UniProt P14340). In words: In vitro polymerase assay. As to conditions: read-out: IC50 D2pol; polymerase activity. It counts as biochemical.
Data set [2] concerns the target D2 NS5: full length DENV protein (Dengue virus type 2, UniProt P14340). The data set is described as follows: In vitro polymerase assay. It counts as biochemical, dengue 2 virus. The following applies: read-out: IC50 D2 NS5, polymerase activity.
The target of data set [3] is ZIKV NS5: full length ZIKV protein (Zika virus, UniProt A0A024B7W1). The data set is described as follows: In vitro polymerase assay. The class given is biochemical. As to conditions: read-out: IC50 ZIKV NS5, polymerase activity.
Chain of ZIKV NS5: full length ZIKV protein (A0A024B7W1 2521-3423 limits assumed): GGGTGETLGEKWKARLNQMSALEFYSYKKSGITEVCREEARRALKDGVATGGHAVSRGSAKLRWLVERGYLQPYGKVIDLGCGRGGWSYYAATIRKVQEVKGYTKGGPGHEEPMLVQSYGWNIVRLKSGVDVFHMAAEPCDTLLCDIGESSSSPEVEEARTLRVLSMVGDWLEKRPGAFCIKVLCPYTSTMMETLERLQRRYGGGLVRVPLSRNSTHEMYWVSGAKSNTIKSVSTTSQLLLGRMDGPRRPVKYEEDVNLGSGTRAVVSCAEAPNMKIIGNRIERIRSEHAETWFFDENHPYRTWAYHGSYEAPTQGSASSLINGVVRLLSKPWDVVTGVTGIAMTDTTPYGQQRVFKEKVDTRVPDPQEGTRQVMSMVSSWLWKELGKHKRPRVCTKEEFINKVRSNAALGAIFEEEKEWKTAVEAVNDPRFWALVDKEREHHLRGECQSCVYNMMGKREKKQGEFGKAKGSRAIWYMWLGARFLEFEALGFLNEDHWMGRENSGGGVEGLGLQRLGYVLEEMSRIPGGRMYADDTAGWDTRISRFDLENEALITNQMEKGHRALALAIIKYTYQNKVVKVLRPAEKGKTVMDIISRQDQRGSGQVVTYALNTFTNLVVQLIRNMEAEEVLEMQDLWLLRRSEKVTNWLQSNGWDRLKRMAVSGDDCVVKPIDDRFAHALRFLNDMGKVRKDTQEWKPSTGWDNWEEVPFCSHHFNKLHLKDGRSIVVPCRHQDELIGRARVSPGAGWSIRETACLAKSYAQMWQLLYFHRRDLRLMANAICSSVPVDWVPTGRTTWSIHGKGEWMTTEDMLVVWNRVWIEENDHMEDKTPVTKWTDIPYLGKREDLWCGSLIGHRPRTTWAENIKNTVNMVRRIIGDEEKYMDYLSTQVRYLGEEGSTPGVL
For data set [4], the system named is ZIKV. As to conditions: read-out: IC50 ZIKV; cited from earlier work.
The test system of data set [5] is DENV-2. As to conditions: read-out: IC50 DENV-2; cited from earlier work.
Data set [6] can be described thus: Cytotoxicity, CellTiter-Glo 2.0 luminescent cell viability assay. It counts as cell-based. The following applies: human, Huh7 cells. Background: In ATP-based viability assays light output follows the ATP content of the culture.
A further data set has as its system PR8 H1N1. In words: Time-of-addition, In Cell Western of hemagglutinin. The class given is cell-based, Influenza A virus.
Data set [7] can be described thus: ABTS radical decolorization assay. As to conditions: 10 μM-1 mM, 10 min; Fig. 2. It counts as physicochemical. The method in brief:
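ABTS radical cation solution, diluted 1:100 in ethanol to an absorbance of 0.70 (±0.02) at 734 nm, serves as the control solution. Test compound or ascorbic acid reference, dissolved in DMSO at 10 μM, 50 μM, 0.1 mM, 0.2 mM, 0.5 mM or 1 mM, is added. A734 is read after exactly 10 min, and %scavenging = [(A0 − As)/A0] × 100, with the control run in each assay.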

The test system of data set [8] is DENV NS3 and NS5 proteins. The class given is cell-based, DENV-2. As to conditions: for expression of NS5 protein: 6i 50 μM (p ≤ 0.0001 at 16 h), Sofosbuvir 100 μM (from 12 h, p ≤ 0.01); for expression of NS3 protein: 6i 50 μM (p ≤ 0.05 at 12 h), Sofosbuvir 100 μM (from 12 h, p ≤ 0.05).
Data set [9] in a line: Stability towards oxidative stress. It counts as physicochemical. The following applies: 40 mM H2O2 in ethanol, argon atmosphere; data not shown.
In the next data set the test system is DENV. The data set is described as follows: In vitro resistance selection in Huh7 cells, NS3/NS5 population sequencing. The class given is cell-based, Dengue virus serotype 2 (New Guinea C).
For data set [10], the system named is influenza A virus strains PR8 H1N1, pandemic 2009H1N1, avian Ulster H7N1. The class given is cell-based.
In data set [11] the test system is Dengue, Zika, West Nile and Influenza A viruses. The data set is described as follows: Antiviral activity, range over the tested viruses. It counts as cell-based. The following applies: read-out: IC50 (range over viruses).
The subject of data set [12] is ZIKV. In words: In vitro resistance selection in Huh7 cells, NS3/NS5 population sequencing. It counts as cell-based, Zika virus (H/PF/2013).
The next data set relates to SARS-CoV-2. The following applies: SARS-CoV-2, Calu-3; literature value in parenthesis; cited from earlier work.
Data set [13] relates to DENV-2. In words: Plaque reduction assay. It counts as cell-based, Dengue virus serotype 2 (New Guinea C). The following applies: Dengue virus, DENV2, read-out: DENV-2 IC50. (Plaque reduction counts the foci of infection that form in a cell layer.)

“And” between values parts separate entries of the source, which are not always exact repeats. Equal entries are not always repeated. Where two headings read alike, the source gives them in different places.

On to `Nc1ncnc2c1ncn2[C@@H]1O[C@H](COP(=O)(O)OP(=O)(O)OP(=O)(O)O)C[C@H]1O` [3'dATP], for which the values for the IC50 in data set [1], in data set [2] and in data set [3] were 0.27 ± 0.03 µM, 0.32 ± 0.05 µM and 1 ± 0.2 µM, respectively.
With `Oc1cccc(Nc2nc(NCCOc3ccccc3)nc3[nH]cnc23)c1` [Compound 3], the values for the IC50 in the data set on ZIKV [4] and with DENV-2 [5] were 16.7 µM and 10 µM, respectively.
In the case of `Fc1cccc(Nc2nc(NCCOc3ccccc3)nc3[nH]cnc23)c1` [Compound 6c, N6-(3-fluorophenyl)-N2-(2-phenoxyethyl)-9H-purine-2,6-diamine], the CC50 (in general, the concentration giving 50% cytotoxicity) in data set [6] was > 200 µM.
Still for that read-out and setting: for `CNc1nc(Nc2cccc(C(=O)OC)c2)c2nc[nH]c2n1` [Compound 6d, Methyl 3-((2-(methylamino)-9H-purin-6 yl)amino)benzoate] the value was > 200 µM.
On the same count and under the same terms, under `COC(=O)c1cccc(Nc2nc(NCCO)nc3[nH]cnc23)c1` [Compound 6e, Methyl 3-((2-((2-hydroxyethyl)amino)-9H-purin-6-yl)amino)benzoate] stands > 200 µM; under `CNc1nc(Nc2cccc(C(F)(F)F)c2)c2nc[nH]c2n1` [Compound 6g, N2-methyl-N6-(3-(trifluoromethyl)phenyl)-9H-purine-2,6-diamine], > 200 µM.
Take `FC(F)(F)c1cccc(Nc2nc(NCCOc3ccccc3)nc3[nH]cnc23)c1` [Compound 6i, N [2]-(2-phenoxyethyl)-N [6]-(3-(trifluoromethyl)phenyl)-9H-purine-2,6-diamine]: in the data set with PR8 H1N1, the “effect on HA expression” value was “not quite effective”. Further, in data set [7], the “radical scavenging activity (% inhibition of the ABTS absorbance at 734 nm)” value is recorded as “not observed”. Moreover, in data set [8], the “expression of NS5 protein” value is “significantly reduced”. Also, the “expression of NS3 protein” value in data set [8] is listed as “significantly reduced”. Also, in [8] (6i 50 μM, 16 h post infection, untreated control 0.726 ± 0.135), the “MCC NS3/NS5 (Manders' colocalization coefficient)” value was determined as 0.404 ± 0.106. The “MCC NS5/NS3 (Manders' colocalization coefficient)” value in [8] (6i 50 μM, 16 h post infection, untreated control 0.752 ± 0.125) was 0.397 ± 0.101. For the same compound, in data set [9], the “stability towards oxidative stress” value is given as “stable for days”. Besides, the “dpi (days post infection to 80% CPE)” value in the data set on DENV (6i 15 μM) is 6 days; in the data set with DENV (6i 30 μM) it was 7 days; in the data set on DENV (6i 60 μM), 5 days; in the data set on DENV (6i 120 μM) it was 5 days and 9 days; in the data set with ZIKV [12] (6i 15 μM), 8 days; in the data set on ZIKV [12] (6i 30 μM) it was 5 days. Also, the “dpi (days post infection to 80% CPE)” value with ZIKV [12] (6i 60 μM) and with ZIKV [12] (6i 120 μM) was 5 days in each case. In addition, in data set [10], the “inhibition of viral protein expression” value is 20–26% and 28–45%. Also, the cytotoxic concentration (CC50) in [6] was > 200 µM. In data set [11], the IC50 (in general, the concentration that gives 50% inhibition) is 0.5 to 5.3 µM.
Consider `Oc1ccc(Nc2nc(NCCOc3ccccc3)nc3[nH]cnc23)cc1O` [Compound 6j, 4-((2-((2-phenoxyethyl)amino)-9H-purin-6-yl)amino)benzene-1,2-diol], for which the CC50 in data set [6] is > 200 µM.
The same measure, in the same setting: for `CNc1nc(Nc2cccc(C(=O)O)c2)c2nc[nH]c2n1` [Compound 6l, 3-((2-(methylamino)-9H-purin-6-yl)amino)benzoic acid] the value was > 200 µM.
With `O=C(O)c1cccc(Nc2nc(NCCOc3ccccc3)nc3[nH]cnc23)c1` [Compound 6m, 3-((2-((2-phenoxyethyl)amino)-9H-purin-6-yl)amino)benzoic acid], the 50% cytotoxic concentration (CC50) in data set [6] was > 200 µM.
Regarding `Fc1cccc(NNc2nc(NCCOc3ccccc3)nc3[nH]cnc23)c1` [Compound 10a, 6-(2-(3-fluorophenyl) hydrazinyl)-N-(2-phenoxyethyl)-9H-purin-2-amine], the “radical scavenging activity (% inhibition of the ABTS absorbance at 734 nm)” value in data set [7] is given as “clear concentration-dependent radical scavenging activity”. Further, in data set [9], the “stability towards oxidative stress” value is recorded as “quickly converted into 11a”.
For `Fc1cccc(/N=N/c2nc(NCCOc3ccccc3)nc3[nH]cnc23)c1` [Compound 11a, 6-((3-fluorophenyl)diazenyl)-N-(2-phenoxyethyl)-9H-purin-2-amine] the same measures were “not observed” and “stable for days”.
On to `CCC(CC)COC(=O)[C@H](C)N[P@](=O)(OC[C@H]1O[C@@](C#N)(c2ccc3c(N)ncnn23)[C@H](O)[C@@H]1O)Oc1ccccc1` [RMD], for which the half-inhibitory concentration (IC50) in the data set on SARS-CoV-2 was 0.28 µM.
In the case of `NC(=O)c1ncn([C@@H]2O[C@H](CO)[C@@H](O)[C@H]2O)n1` [Ribavirin, reference compound], in [6], the cytotoxic concentration (CC50) was > 200 µM.
As to `CC(C)OC(=O)[C@H](C)N[P@](=O)(OC[C@H]1O[C@@H](n2ccc(=O)[nH]c2=O)[C@](C)(F)[C@@H]1O)Oc1ccccc1` [Sofosbuvir, reference compound], in data set [8], the “expression of NS5 protein” value was “significantly reduced” and the “expression of NS3 protein” value is on record as “significantly reduced”. For the same compound, the IC50 with DENV-2 [13] is 3.8 µM. The half-maximal cytotoxic concentration (CC50) in data set [6] is > 200 µM.
